Test results: ChEMBL document CHEMBL1800018, “Discovery of a series of imidazo[4,5-b]pyridines with dual activity at angiotensin II type 1 receptor and peroxisome proliferator-activated receptor-γ” (J Med Chem, 2011)
Calls of active or inactive are those of the source. No cut-off for these calls is given here.

Key:
Rattus norvegicus [1] = assay: Antidiabetic activity in ZDF rat assessed as blood glucose level at 0.1 mg/kg, po QD for 40 days (reference value: 771+/-60 mg/dL); assay type: functional
[2] = Cmax in SHR rat at 10 mg/kg, po; assay type: ADME, organism-based; design: dose 10 mg/kg, route oral; conditions: in vivo
Procedure, shortened: (§1)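 SHR received a single oral dose of 1, 3 or 10 mg/kg. Systemic exposure was determined as plasma Cmax and AUC.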

Rattus norvegicus [3] = assay: Antidiabetic activity in ZDF rat assessed as body weight gain at 100 mg/kg, po QD for 40 days (reference value: 133+/-9 g); assay type: functional
Procedure, shortened: (§2)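 Male ZDF rats, starting at about 6 weeks old, were dosed orally once daily for 40 days in 1.5% CMC/0.2% Tween 20 suspension, n = 8/group. Body weight was followed over the study. Gain was calculated per animal from day 0 to day 40 and compared with vehicle and pioglitazone (3 mg/kg) groups. Data are mean ± SEM.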

Rattus norvegicus [4] = assay: Antihypertensive activity in SHR rat assessed as decrease in arterial blood pressure at 10 mg/kg, po QD for 7 days; assay type: functional, Artery
Rattus norvegicus [5] = assay: Antidiabetic activity in ZDF rat assessed as adiponectin level at 0.1 mg/kg, po QD for 40 days (reference value: 11.9+/-1.5 ug/ml); assay type: functional
Rattus norvegicus [6] = assay: Antidiabetic activity in ZDF rat assessed as adiponectin level at 100 mg/kg, po QD for 40 days (reference value: 11.9+/-1.5 ug/ml); assay type: functional
[7] = AUC in rat at 1 mg/kg, iv; assay type: ADME, organism-based; design: dose 1 mg/kg, route intravenous; conditions: plasma
Rattus norvegicus [8] = assay: Antihypertensive activity in po dosed SHR rat assessed as decrease in arterial blood pressure administered as single dose; assay type: functional, organism-based; conditions: Artery
Procedure, shortened: (§3)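 SHR carried aortic radiotelemetry transmitters implanted under Telazol anesthesia and recovered for at least 1 week. Rats were randomized by 2 h baseline mean BP. Each received vehicle by oral gavage on Day 0 and a single drug dose (0.3–10 mg/kg) on Day 1, with BP followed 20 h each day. The change was taken as Day 1 minus Day 0, n = 8/group.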

[9] = AUC in ZDF rat at 10 mg/kg, po; assay type: ADME, organism-based; design: dose 10 mg/kg, route oral; conditions: plasma
Procedure, shortened: (§4)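 Male ZDF rats; satellite animals outside the efficacy groups were given oral doses of 3, 10 or 100 mg/kg. Plasma Cmax and AUC were calculated from these animals.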

Rattus norvegicus [10] = assay: Antihypertensive activity in SHR rat assessed as induction of reflex tachycardia at 10 mg/kg, po single dose measured 4 to 8 hrs post dosing
[11] = Cmax in ZDF rat at 100 mg/kg, po; assay type: ADME, organism-based; design: dose 100 mg/kg, route oral; conditions: in vivo; procedure, shortened: as §4
Rattus norvegicus [12] = assay: Antidiabetic activity in ZDF rat assessed as blood glucose level at 100 mg/kg, po QD for 40 days (reference value: 771+/-60 mg/dL); assay type: functional
Rattus norvegicus [13] = assay: Antidiabetic activity in ZDF rat assessed as adiponectin level at 30 mg/kg, po QD for 40 days (reference value: 11.9+/-1.5 ug/ml); assay type: functional
Rattus norvegicus [14] = assay: Antidiabetic activity in ZDF rat assessed as body weight gain at 1 mg/kg, po QD for 40 days (reference value: 133+/-9 g); assay type: functional; procedure, shortened: as §2
Rattus norvegicus [15] = assay: Antidiabetic activity in ZDF rat assessed as body weight gain at 30 mg/kg, po QD for 40 days (reference value: 133+/-9 g); assay type: functional; procedure, shortened: as §2
[16] = target: T1, Type-1 angiotensin II receptor (Homo sapiens, UniProt P30556); assay: Displacement of [125I]Tyr4-Sar1,Ile8-Angiotensin II from human Angiotensin 1 receptor after 60 mins by scintillation counting
T1 sequence (P30556 whole entry): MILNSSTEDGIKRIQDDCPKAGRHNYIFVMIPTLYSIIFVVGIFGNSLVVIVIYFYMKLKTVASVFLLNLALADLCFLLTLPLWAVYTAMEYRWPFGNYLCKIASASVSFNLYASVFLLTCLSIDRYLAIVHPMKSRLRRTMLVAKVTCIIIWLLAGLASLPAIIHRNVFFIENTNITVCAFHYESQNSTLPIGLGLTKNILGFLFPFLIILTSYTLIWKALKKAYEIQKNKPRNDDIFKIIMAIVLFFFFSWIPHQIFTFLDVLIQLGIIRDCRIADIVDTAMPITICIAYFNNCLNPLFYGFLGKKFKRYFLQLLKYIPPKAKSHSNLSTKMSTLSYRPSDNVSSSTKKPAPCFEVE

Rattus norvegicus [17] = assay: Antidiabetic activity in ZDF rat assessed as triglyceride level at 1 mg/kg, po QD for 40 days (reference value: 618+/-52 mg/dL); assay type: functional
[18] = AUC in SHR rat at 1 mg/kg, po; assay type: ADME, organism-based; design: dose 1 mg/kg, route oral; conditions: plasma; procedure, shortened: as §1
Rattus norvegicus [19] = assay: Antidiabetic activity in ZDF rat assessed as triglyceride level at 10 mg/kg, po QD for 40 days (reference value: 618+/-52 mg/dL); assay type: functional
Rattus norvegicus [20] = assay: Antihypertensive activity in SHR rat assessed as decrease in arterial blood pressure at 10 mg/kg, po administered as single dose; assay type: functional, Artery; procedure, shortened: as §3
Rattus norvegicus [21] = assay: Antidiabetic activity in ZDF rat assessed as body weight gain at 3 mg/kg, po QD for 40 days (reference value: 133+/-9 g); assay type: functional; procedure, shortened: as §2
[22] = AUC in SHR rat at 10 mg/kg, po; assay type: ADME, organism-based; design: dose 10 mg/kg, route oral; conditions: plasma; procedure, shortened: as §1
Rattus norvegicus [23] = assay: Antidiabetic activity in ZDF rat assessed as blood glucose level at 10 mg/kg, po QD for 40 days (reference value: 771+/-60 mg/dL); assay type: functional
[24] = Volume of distribution at steady state in rat at 1 mg/kg, iv; assay type: ADME, organism-based; design: dose 1 mg/kg, route intravenous; conditions: in vivo, read-out: Vdss
Rattus norvegicus [25] = species on record: Rattus norvegicus; assay: Steady state free plasma concentration in SHR rat; assay type: ADME, organism-based; conditions: in vivo, in the assay text read “ZDF rat” for “SHR rat”
[26] = target: T2, Peroxisome proliferator-activated receptor delta (Homo sapiens) (UniProt Q03181); assay: Transactivation of human PPARbeta
T2 sequence (whole entry): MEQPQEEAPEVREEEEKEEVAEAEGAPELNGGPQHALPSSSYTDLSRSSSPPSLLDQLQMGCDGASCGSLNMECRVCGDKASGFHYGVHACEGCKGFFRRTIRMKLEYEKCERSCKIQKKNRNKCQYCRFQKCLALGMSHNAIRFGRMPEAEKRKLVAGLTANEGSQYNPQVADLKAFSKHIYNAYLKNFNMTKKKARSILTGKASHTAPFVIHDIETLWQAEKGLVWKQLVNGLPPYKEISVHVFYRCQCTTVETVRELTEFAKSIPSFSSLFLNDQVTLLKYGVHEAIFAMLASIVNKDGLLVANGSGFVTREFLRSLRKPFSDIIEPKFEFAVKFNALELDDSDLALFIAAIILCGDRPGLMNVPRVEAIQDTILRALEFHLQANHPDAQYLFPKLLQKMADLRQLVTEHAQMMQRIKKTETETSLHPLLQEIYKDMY

[27] = target: T1, Type-1 angiotensin II receptor; assay: Binding affinity to human Angiotensin receptor 1
Procedure, shortened: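 Competition radioligand binding on human recombinant AT1 receptors, displacing [¹²⁵I]Tyr⁴-Sar¹,Ile⁸-angiotensin II.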

[28] = Half life in rat at 1 mg/kg, iv; assay type: ADME, organism-based; design: dose 1 mg/kg, route intravenous; conditions: in vivo
Rattus norvegicus [29] = assay: Antidiabetic activity in ZDF rat assessed as triglyceride level at 3 mg/kg, po QD for 40 days (reference value: 618+/-52 mg/dL); assay type: functional

Q: What does the source list for `CCc1nc2c(C)cc(CC(C)C)nc2n1[C@H]1CCc2cc(-c3ccccc3-c3nnn[nH]3)ccc21`?
A: Activity (Rattus norvegicus [1]): 771 mg/dL; Cmax [2]: 3.07 µg/mL; Activity (Rattus norvegicus [3]): 202 g; Activity (Rattus norvegicus [4]): >60 mmHg; Activity (Rattus norvegicus [5]): 9.9 µg/mL; Activity (Rattus norvegicus [6]): 27.5 µg/mL; AUC [7]: 1220 ng·h/mL; Activity (Rattus norvegicus [8]): Active; AUC [9]: 28000 ng·h/mL; Activity (Rattus norvegicus [10]): Active; Cmax [11]: 177 µg/mL; Activity (Rattus norvegicus [12]): 116 mg/dL; Activity (Rattus norvegicus [13]): 24.3 µg/mL; Activity (Rattus norvegicus [14]): 150 g; Activity (Rattus norvegicus [15]): 202 g; IC50 [16]: 1.6 nM; Activity (Rattus norvegicus [17]): 725 mg/dL; AUC [18]: 320 ng·h/mL; Activity (Rattus norvegicus [19]): 393 mg/dL; Activity (Rattus norvegicus [20]): 36 mmHg; Activity (Rattus norvegicus [21]): 159 g; AUC [22]: 6830 ng·h/mL; Activity (Rattus norvegicus [23]): 159 mg/dL; Vd [24]: 2.9 L/kg; Cp(f)ss (Rattus norvegicus [25]): 2.6 nM; Activity [26]: inactive; Ki [27]: 0.69 nM; half-life [28]: 2.1 h; Activity (Rattus norvegicus [29]): 734 mg/dL
